Test results: ChEMBL document CHEMBL4765310, “Discovery of 4-(3,5-dimethoxy-4-(((4-methoxyphenethyl)amino)methyl)phenoxy)-N-phenylaniline as a novel c-myc inhibitor against colorectal cancer in vitro and in vivo” (Eur J Med Chem, 2020)

How the values were obtained:
[1] = system: HCT-116; assay: Antiproliferative activity against human HCT-116 cells assessed as inhibition of cell viability measured after 72 hrs by MTT assay; format: functional, cell-based; conditions: HCT-116, 72 h
Method in brief: (§1)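 Cells kept at 37 °C, 5% CO₂ in RPMI 1640, L-15 or DMEM with 10% FBS and 1% penicillin-streptomycin. Plated at 2-4 × 10³ cells/well and dosed 24 h after plating. After 72 h exposure, MTT added for 2-4 h at 37 °C. Formazan dissolved in DMSO, absorbance read at 570 nm. IC50 is the mean of at least three independent experiments.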

[2] = system: SW-620; assay: Antiproliferative activity against human SW-620 cells assessed as inhibition of cell viability measured after 72 hrs by MTT assay; format: functional, cell-based; conditions: SW-620, 72 h; method in brief: as §1
[3] = system: HT-29; assay: Antiproliferative activity against human HT-29 cells assessed as inhibition of cell viability measured after 72 hrs by MTT assay; format: functional, cell-based; conditions: HT-29, 72 h; method in brief: as §1
[4] = system: HCT-15; assay: Antiproliferative activity against human HCT-15 cells assessed as inhibition of cell viability measured after 72 hrs by MTT assay; format: functional, cell-based; conditions: HCT-15, 72 h; method in brief: as §1
[5] = system: DLD-1; assay: Antiproliferative activity against human DLD-1 cells assessed as inhibition of cell viability measured after 72 hrs by MTT assay; format: functional, cell-based; conditions: DLD-1, 72 h; method in brief: as §1
[6] = Inhibition of dimerization of N-terminal His6-tagged human c-Myc bHLHZip domain (353 to 439 residues)/Max(151 residues) (unknown origin) expressed in Escherichia coli BL21DE3 measured after 1 hr by ELISA
Method in brief: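 Myc bHLHZip (5.5 μg/well) was coated at 4 °C for 24 h in PBS pH 7.0 buffer (EDTA, KCl, MgCl2, glycerol, NP40, DTT), then blocked with 3% BSA for 2 h at 37 °C. Detection used rabbit anti-c-Myc, HRP anti-rabbit and TMB, read at 450 nm.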

[7] = species on record: Homo sapiens; assay: Inhibition of dimerization of N-terminal His6-tagged human c-Myc bHLHZip domain (353 to 439 residues)/Max(151 residues) (unknown origin) expressed in Escherichia coli BL21DE3 assessed as inhibition of c-Myc/Max/DNA complex formation at 20 uM preincubated with c-Myc/Max for 1.5 hrs followed by incubation with DNA oligo for 0.5 hrs by EMSA analysis relative to control; conditions: time 2.0 hrs
Method in brief: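 Gel-shift used His-tagged Myc/Max complex (50 nM) with a biotinylated E-box duplex oligo (50 nM). Buffer was PBS pH 7.0 with 10 mM EDTA, 500 mM KCl, 30 mM MgCl2, 5% glycerol, 0.1% NP40, 1.5 mM DTT and 10% DMSO. Protein was preincubated with compound at 20 μM for 1.5 h at room temperature, then DNA was added for 0.5 h. Inhibition is relative to DMSO; three independent experiments.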

COc1cccc(CCNCc2c(OC)cc(Oc3cccc(Nc4ccccc4)c3)cc2OC)c1
IC50 [1]: 4.02 µM
IC50 [2]: 3.93 µM
IC50 [3]: 2.33 µM
IC50 [4]: 1.29 µM
IC50 [5]: 2.35 µM
IC50 [6]: 78 µM
inhibition [7]: 60.8%

COc1cc(Oc2cccc(Nc3ccccc3)c2)cc(OC)c1CNCCc1ccccc1
IC50 [1]: 13.6 µM
IC50 [2]: 11.6 µM
IC50 [3]: 6.06 µM
IC50 [4]: 6.14 µM
IC50 [5]: 6.77 µM
IC50 [6]: 96 µM
inhibition [7]: 45.1%

COc1cc(Oc2cccc(Nc3ccccc3)c2)cc(OC)c1CNCCNC(C)=O
IC50 [1]: 18.2 µM
IC50 [2]: 11.9 µM
IC50 [3]: 3.96 µM
IC50 [4]: 5.09 µM
IC50 [5]: 6.01 µM
IC50 [6]: > 150 µM
inhibition [7]: 10.2%

COc1ccc(CCCNCc2c(OC)cc(Oc3cccc(Nc4ccccc4)c3)cc2OC)cc1
IC50 [1]: 2.85 µM
IC50 [2]: 6.4 µM
IC50 [3]: 3.32 µM
IC50 [4]: 0.73 µM
IC50 [5]: 2.54 µM
IC50 [6]: 147 µM
inhibition [7]: 63.4%

COc1cc(Oc2cccc(Nc3ccccc3)c2)cc(OC)c1CNCc1ccc(C)cc1
IC50 [1]: 13.8 µM
IC50 [2]: 11.8 µM
IC50 [3]: 3.88 µM
IC50 [4]: 5.4 µM
IC50 [5]: 6.08 µM
IC50 [6]: 119 µM
inhibition [7]: 32.4%

COc1ccc(CCCNCc2c(OC)cc(Oc3ccc(Nc4ccccc4)cc3)cc2OC)cc1
IC50 [1]: 3.23 µM
IC50 [2]: 14.6 µM
IC50 [3]: 6.89 µM
IC50 [4]: 2.18 µM
IC50 [5]: 4.65 µM
IC50 [6]: 72 µM
inhibition [7]: 70.6%

COc1cc(Oc2cccc(Nc3ccccc3)c2)cc(OC)c1CN[C@H](C)c1ccccc1
IC50 [1]: > 20 µM
IC50 [2]: 18.7 µM
IC50 [3]: 5.12 µM
IC50 [4]: 7.55 µM
IC50 [5]: 8.57 µM
IC50 [6]: 116 µM
inhibition [7]: 30.5%

COc1ccc(CCNCc2ccc(Oc3cccc(Nc4ccccc4)c3)cc2)cc1
IC50 [1]: 3.99 µM
IC50 [2]: 14.6 µM
IC50 [3]: 6.89 µM
IC50 [4]: 2.18 µM
IC50 [5]: 4.65 µM
IC50 [6]: 116 µM
inhibition [7]: 35.6%

COc1cc(Oc2cccc(Nc3ccccc3)c2)cc(OC)c1CNCc1ccc(O)cc1
IC50 [1]: 3.36 µM
IC50 [2]: 7.94 µM
IC50 [3]: 2.18 µM
IC50 [4]: 3.43 µM
IC50 [5]: 2.69 µM
IC50 [6]: 123 µM
inhibition [7]: 31.8%

COc1cc(Oc2cccc(Nc3ccccc3)c2)cc(OC)c1CNCc1ccc(F)cc1
IC50 [1]: 4.22 µM
IC50 [2]: 6.77 µM
IC50 [3]: 2.75 µM
IC50 [4]: 3.64 µM
IC50 [5]: 2.65 µM
IC50 [6]: 137 µM
inhibition [7]: 21.2%

CNCc1c(OC)cc(Oc2cccc(Nc3ccccc3)c2)cc1OC
IC50 [1]: > 20 µM
IC50 [2]: 15 µM
IC50 [3]: 7.43 µM
IC50 [4]: 8.93 µM
IC50 [5]: 11.9 µM
IC50 [6]: > 150 µM
inhibition [7]: 2.5%

COc1cc(Oc2cccc(Nc3ccccc3)c2)cc(OC)c1CNCCc1ccc(O)cc1
IC50 [1]: 15.7 µM
IC50 [2]: 12.7 µM
IC50 [3]: 2.93 µM
IC50 [4]: 6.14 µM
IC50 [5]: 4.03 µM
IC50 [6]: 83 µM
inhibition [7]: 51.7%

COc1cc(Oc2cccc(Nc3ccccc3)c2)cc(OC)c1CN1CCN(CCO)CC1
IC50 [1]: > 20 µM
IC50 [2]: > 20 µM
IC50 [3]: > 20 µM
IC50 [4]: 6.43 µM
IC50 [5]: > 20 µM
IC50 [6]: > 150 µM

COc1ccc(CCNCc2ccc(Oc3cccc(Nc4ccccc4)c3)cc2OC)cc1
IC50 [1]: 2.67 µM
IC50 [2]: 7.84 µM
IC50 [3]: 3.97 µM
IC50 [4]: 1.02 µM
IC50 [5]: 4.06 µM
IC50 [6]: 102 µM
inhibition [7]: 42.1%

COc1ccc(CCNCc2c(OC)cc(Oc3cccc(Nc4ccccc4)c3)cc2OC)cc1
IC50 [1]: 0.98 µM
IC50 [2]: 6.23 µM
IC50 [3]: 1.02 µM
IC50 [4]: 1.25 µM
IC50 [5]: 1.12 µM
IC50 [6]: 69 µM
inhibition [7]: 75.1%

COc1cc(Oc2cccc(Nc3ccccc3)c2)cc(OC)c1CNCCc1ccc(Cl)cc1
IC50 [1]: 5.4 µM
IC50 [2]: 10 µM
IC50 [3]: 2.82 µM
IC50 [4]: 3.76 µM
IC50 [5]: 3.4 µM
IC50 [6]: 92 µM
inhibition [7]: 43.7%
